Results published in ChEMBL document CHEMBL1141214, “Use of structure-based drug design approaches to obtain novel anthranilic acid acyl carrier protein synthase inhibitors” (J Med Chem, 2005).
≈ marks a conversion by molar mass, not a printed value. Where “and” joins values, the source holds several entries; their conditions need not be identical. Identical values can stand only once.

Experiments:
Streptococcus pneumoniae = test: Inhibitory activity against penicillin-resistant Streptococcus pneumoniae penR; type: functional
Outline: (§1)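 Broth microdilution per NCCLS in Mueller-Hinton II broth; serial compound dilutions inoculated to 10⁵ CFU/mL, incubated 18–22 h at 35 °C in ambient air. MIC taken as lowest concentration completely inhibiting visible growth (unaided eye).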

Candida albicans = test: Inhibitory activity against Candida albicans; type: functional
Outline: (§2)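 Broth microdilution per NCCLS in Mueller-Hinton II broth; serial dilutions in microtiter wells, inoculum 10⁵ CFU/mL, 100 μL final. Incubated 18–22 h at 35 °C in ambient air. MIC taken as lowest concentration giving complete visible growth inhibition by unaided eye.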

Bacillus subtilis = test: Inhibitory activity against Bacillus subtilis 168; type: functional; outline: as §2
[1] = target: T1, Holo-[acyl-carrier-protein] synthase (Bacillus subtilis (strain 168), UniProt P96618); test: Inhibitory activity against Bacillus subtilis AcpS by HTRF assay
T1 sequence (P96618 whole entry): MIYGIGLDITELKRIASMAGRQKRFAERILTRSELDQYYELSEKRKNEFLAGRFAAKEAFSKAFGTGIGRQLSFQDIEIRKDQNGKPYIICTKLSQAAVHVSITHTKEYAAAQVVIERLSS

Enterococcus faecalis = test: Inhibitory activity against vancomycin-resistant Enterococcus faecalis VRE; type: functional; outline: as §1
Staphylococcus aureus = test: Inhibitory activity against methicillin-resistant Staphylococcus aureus MRSA; type: functional; outline: as §1
Escherichia coli = test: Inhibitory activity against Escherichia coli; type: functional; outline: as §2

SMILES: C/C(=C\c1ccc(Cl)cc1)C(=O)Nc1cc(Cl)ccc1C(=O)O
- MIC (Streptococcus pneumoniae): 32 µg/mL (≈ 91.4 µM)
- MIC (Candida albicans): > 128 µg/mL
- MIC (Bacillus subtilis): 32 µg/mL (≈ 91.4 µM)
- IC50 [1]: 32.3 µM
- MIC (Enterococcus faecalis): 64 µg/mL (≈ 183 µM)
- MIC (Staphylococcus aureus): 32 µg/mL (≈ 91.4 µM)
- MIC (Escherichia coli): > 128 µg/mL

SMILES: O=C(O)c1cc(Cl)ccc1NC(=O)c1cccc2c1-c1ccccc1C2=O
- IC50 [1]: 0.821 µM and 0.82 µM

SMILES: CC(Cc1ccccc1)C(=O)Nc1ccc(Cl)cc1C(=O)O (configuration not stated)
- IC50 [1]: 2.83 µM and 2.8 µM

SMILES: CSC(Cc1ccc(Cl)cc1)C(=O)Nc1ccc(Cl)cc1C(=O)O (configuration not stated)
- MIC (Streptococcus pneumoniae): 64 µg/mL (≈ 167 µM)
- MIC (Candida albicans): > 128 µg/mL
- MIC (Bacillus subtilis): 64 µg/mL (≈ 167 µM)
- IC50 [1]: 1.43 µM and 1.4 µM
- MIC (Enterococcus faecalis): 128 µg/mL (≈ 333 µM)
- MIC (Staphylococcus aureus): 64 µg/mL (≈ 167 µM)
- MIC (Escherichia coli): > 128 µg/mL

SMILES: NS(=O)(=O)c1cc(C(=O)O)c(NCc2ccco2)cc1Cl [FUROSEMIDE]
- IC50 [1]: 12.7 µM
